From ChEMBL document CHEMBL4513216, “Probing the Open Global Health Chemical Diversity Library for Multistage-Active Starting Points for Next-Generation Antimalarials” (ACS Infect Dis, 2020)

Test: Toxicity liver stage against HepG2, at 10uM
Format: cell-based
Set-up: test concentration 10 uM, cell line HepG2-A16-CD81EGFP
Conditions: human, HepG2-A16-CD81EGFP cells; read-out: INHIBITION
Procedure, shortened: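 Uninfected HepG2-A16-CD81EGFP cells, 3 × 10^3 per well, 1536-well, plated on prespotted compound at 10 μM final, parasite-free screening media added to match infected plates; puromycin 10 μM positive, DMSO 0.5% negative; run in parallel with 48 h PbLuc assay at 37 °C, 5% CO2; viability by CellTiter-Glo luminescence, normalized to controls.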

SMILES | cytotoxicity at 10 µM
Cn1c2ccc(F)cc2c2ncn(CCCN(CCO)CCO)c(=O)c21 | 11.2%
CN1CC[C@H](c2nnc(Cc3c[nH]c4ccccc34)o2)C1 | 4.84%
Cn1nc(-c2cccs2)cc1[C@H]1CN2CC[C@H]1C[C@@H]2CN | 5.88%
COCCN(Cc1cc(O)nc2ccccc12)C(=O)NC(C)C | 7.66%
CCN1CCNC(=O)C12CCN(S(=O)(=O)c1ccc(OC)cc1)CC2 | 0.699%
COCCN1CCC2(CCN(C(=O)c3ccc(F)cc3)CC2)C1=O | 2.85%
CCN1CC2(CC1=O)CN(C(=O)NC)CCN(S(C)(=O)=O)C2 (stereo not drawn) | -6.29%
Cc1nc(C)c2c(n1)CCN(C(=O)CN(C)C)CC2 | -4.51%
CS(=O)(=O)N1C[C@@H]2CCN(C(=O)c3ccco3)[C@@H]2C1 | 10%
COCc1cncc2c1CCN(Cc1cccnc1)C2 | 3.91%
c1cc(C[C@H]2[C@H](N3CCOCC3)CCN2Cc2ccoc2)ccn1 | 10.2%
CC(=O)N1CCOC2(CCCN(Cc3ccc(N(C)C)cc3)C2)C1 (stereo not drawn) | 0.603%
O=C(c1ccoc1)N1CCc2c(COCc3ccncc3)cncc2C1 | 8.1%
CNC(=O)C1CCN(c2nc3nc[nH]c(=O)c3s2)CC1 | -13.5%
COc1ccc(C2SCC(=O)N2c2ncc(C)s2)cc1 (stereo not drawn) | 8.45%
CN(C)C(=O)COC[C@]12COC[C@H]1CN(Cc1ccoc1)C2 | -1.56%
COC(=O)c1cccc(C2CNCCN2C(C)=O)c1 (stereo not drawn) | 3.31%
CS(=O)(=O)c1cc(Cl)cnc1C1CCN(C(=O)C2CCOCC2)CC1 | 4.07%
CN(C)c1ncc2c(O)nc(C3CCCNC3)cc2n1 (stereo not drawn) | 8.62%
Cn1ncc2c1CCCN(C(=O)C1CC1)C2 | -8.27%
CNC(=O)C1(CCCc2cnccn2)CCN1Cc1ccc(C)cc1 (stereo not drawn) | 0.615%
CNc1nc(C2CCCN(C(=O)C3CCCCC3)C2)nc2c1CNCC2 (stereo not drawn) | -1.85%

SMILES | cytotoxicity at 10 µM
Nc1nccnc1CC1CCCN(Cc2c[nH]c3ccccc23)C1 (stereo not drawn) | 2.81%
Cc1cc(CCC(=O)N2CCCC2)nc(C2CCCN2)n1 (stereo not drawn) | 5.91%
CCc1cc(C(=O)N2CCCC(c3[nH]ncc3S(C)(=O)=O)C2)no1 (stereo not drawn) | -0.335%
CCc1nccn1-c1cccc(C2CCCN(C3CCCCC3)C2)n1 (stereo not drawn) | -5.08%
Cc1c[nH]nc1C1CCCCN1C(=O)CC1(O)CCCCC1 (stereo not drawn) | -2.92%
Cn1cc(C2CCCN2C(=O)c2cnc(-c3ncccn3)s2)cn1 (stereo not drawn) | 18.8%
N#CCCN(Cc1ccco1)C(=O)COC1CCCCC1 | 6.35%
CNC(=O)CCOC(=O)c1cccc(-n2ccc(C(F)(F)F)n2)c1 | -41.9%
Cc1cc(C2CCCN(C(=O)COc3cc(F)ccc3F)C2)n[nH]1 (stereo not drawn) | -1.3%
Cn1c(C2CCCN2C(=O)CN2CCCC2=O)nc2ccccc21 (stereo not drawn) | -3.47%
CN1CCC(N2CCOC3(CCCC3)C2)C1=O (stereo not drawn) | -6.52%
Cc1cnc(CN2CCN(C(C)c3nc(C4CC4)no3)CC2)cn1 (stereo not drawn) | 1.32%
O=C(Cn1ccc(=O)c2ccccc21)Nc1cnccc1O | -4.08%
O=C(N1CCOCC1)N1CCN(c2ccncc2Cl)CC1 | -4.79%
Cc1cnn(CC2CCCN2CC(=O)N(C)Cc2ccco2)c1 (stereo not drawn) | 10.8%
CN(Cc1nc2ccccc2s1)C1CCCN(c2cccnn2)C1 (stereo not drawn) | 5.15%
CC(=O)c1cccc(NC(=O)N(CCO)C2CCc3ccccc32)c1 (stereo not drawn) | -3.01%
COCC(C)(C)NS(=O)(=O)C1CS(=O)(=O)c2ccccc21 (stereo not drawn) | 4.22%
Cc1nc(-c2ccsc2)ccc1C(=O)N1CCn2c(C)nnc2C1 | -7.83%
CC(C)(C)n1ncc2c(=O)[nH]c(NC3CC=CC3)nc21 | 1.68%
NC(=O)CNC1(c2ccc(Cl)cc2)CCCC1 | 13%
CC(C)C(CNCc1cccc2c1OCO2)N1CCOCC1 (stereo not drawn) | -49.1%

SMILES | cytotoxicity at 10 µM
CCc1nc(C2CCCN2c2ncc(C(N)=O)cc2Cl)no1 (stereo not drawn) | -3.99%
COC(=O)CC(C)(C)CC(=O)N1CCC(C(F)(F)F)CC1 | 14.9%
O=c1[nH]c(N2CCN(C3CC3)CC2)nc2c1cnn2-c1ccccc1 | 10.8%
COC(=O)CCCNC(=O)COc1ccccc1C(F)(F)F | -0.969%
O=C(NCC1CC1)[C@@H]1CC[C@@H]2[C@@H](CCN2CCOCc2ccccc2)O1 | -112%
CN1CCN(Cc2cn3c(n2)CN(Cc2ccccn2)CC3)CC1 | -117%
Cc1ccc(CN2CCC3(CCCN(S(C)(=O)=O)C3)C2)o1 (stereo not drawn) | -104%
CCC1=N[C@@]2(CC[C@@H]3CN(C(=O)NCc4ccccc4)C[C@@H]32)C(=O)N1C | 1.05%
CC[C@H](C)Nc1ncc(-c2ccn(C3CCN(C(C)=O)CC3)n2)cn1 | -9.22%
CC[C@@H](C)[C@@H](N)C(=O)Nc1cccc(-c2cnc(NCCO)nc2)c1 | -3.08%
CCOc1ccc(-c2ccnc(C)n2)cc1C(=O)O | 5.59%
c1cc(CN(CCCn2ccnc2)Cc2ccoc2)ccn1 | -11.1%
O=C(NCCN1CCCC(CO)C1)c1ccc2sccc2c1 (stereo not drawn) | -5.35%
CC(CCN1CCC(n2cc(CCO)nn2)CC1)c1ccccc1 (stereo not drawn) | 3.23%
COc1ccccc1-c1ncc(CN2CCC3(CCNCC3)CC2)cn1 | -1.49%
CCN(C)Cc1nc(-c2ccccc2NS(C)(=O)=O)oc1C | 3.63%
COCCC1CN(c2nc(-c3ccccc3)nc3c2CCNC3)CCO1 (stereo not drawn) | -2.98%
Cc1nccc(NCc2cc3n(n2)CCCN(S(C)(=O)=O)C3)n1 | 2.35%
C/C=C(\C)CN1C[C@H](NC(=O)c2cc[nH]c2C)[C@@H](C2CC2)C1 | 4.96%
NCC1Cc2cc(Cl)cc(-c3cncc(C(=O)N4CCCCC4)n3)c2O1 (stereo not drawn) | -53%
COc1ccc(-n2c(SC)nc(O)c(Cc3ccccc3)c2=O)cc1 | -7.52%
CC(=O)NCc1nnc2n1CCN(c1ncnc3c(C)csc13)CC2 | 4.71%

SMILES | cytotoxicity at 10 µM
Cc1cc(F)cc(CN2CCCn3nc(CNS(C)(=O)=O)cc3C2)c1 | -3.85%
Cc1nc(CCNc2nc(N(C)C)nc3c2CCCC3)cc(=O)[nH]1 | 6.86%
COCC1CCN(S(=O)(=O)N2C[C@@H](C)[C@@](C)(O)C2)CC1 | 3.45%
CC[C@H](C)Cn1nc(C2CCNCC2)n(Cc2ccccc2)c1=O | -5.82%
O=C(O)C1(Oc2ccc(Cl)cc2)CCN(C2CCOCC2)CC1 | 3.05%
Cc1cccn2c(CNC(C)CO)cnc12 (stereo not drawn) | -2.78%
CCCN(Cc1cccc(OCCO)c1)Cc1ccccc1OC | 5.15%
CCN(CCO)C(=O)c1cc(Cn2c(C)nc3ccccc32)[nH]n1 | 8.51%
CNC(=O)[C@@H]1C[C@@H](n2cc(-c3ccc(CN4CC=CC4)cc3)nn2)CN1 | 3.76%
Cc1nc[nH]c1CN1CCN(C(=O)CCC(F)(F)F)[C@H]2CS(=O)(=O)C[C@H]21 | -12.3%
Cc1c(Br)cc2c(c1C)OCC(N(C)C)C2=O (stereo not drawn) | -13.1%
Cc1cn(Cc2ccccc2)nc1N | -4.66%
Cc1noc(C2CCN(C(=O)Nc3ccc(N(C)C)nc3)CC2)n1 | -3.45%
CN1CCCC1CNC(=O)CCCOc1ccc(Cl)cc1 (stereo not drawn) | -9.33%
CCn1c(CN2CCN(CCO)CC2)nc2c(F)cccc21 | -8.83%
Cn1cnnc1C1CCCN(C(=O)CCc2ccc3c(c2)OCO3)C1 (stereo not drawn) | 0.415%
COc1ccc(-c2nc(CN3CCCC3Cn3cccn3)no2)cc1 (stereo not drawn) | -1.89%
COc1cc(CCC(=O)NC2CC2)ccc1OCC(F)(F)F | -8.35%
CCN(CC1CCOC1)C(=O)c1ccccc1NS(=O)(=O)CC (stereo not drawn) | -7.4%
CC(=O)N1CCCN(C(=O)c2cnc3n[nH]c(C)c3c2)CC1 | -5.85%
Cc1ccc(NC2CCN(C(=O)CCc3ccco3)CC2)nn1 | -2.97%
Cc1ccccc1CC(=O)N1CCN(C2CCOC2=O)CC1 (stereo not drawn) | -8.38%

SMILES | cytotoxicity at 10 µM
CCc1nccn1C1CCCN(C(=O)c2cnn3ccc(C)nc23)C1 (stereo not drawn) | -9.68%
Cc1cnn(CC2CCCN2C(=O)c2cc3c(F)cccc3[nH]2)c1 (stereo not drawn) | -12.7%
Cc1ccc(-c2cc(CN3CCOC(Cn4cncn4)C3)on2)cc1 (stereo not drawn) | -8.65%
CC(=O)N1CCC(N2CCC(c3nc(C)cc(C)n3)C2)CC1 (stereo not drawn) | -7.87%
c1cncc(OC[C@]23COC[C@H]2CN(C2CCOCC2)C3)c1 | 8.61%
COCCN1CCO[C@@H]2CN(Cc3sccc3C)C[C@@H]2C1 | -1.34%
Cc1ccc(N2Cc3cnn(C)c3C(COCC3CC3)C2)nn1 (stereo not drawn) | 3.28%
COc1ccccc1CN1CC[C@]2(C[C@@H](OCC(=O)N(C)C)CO2)C1 | -112%
c1ncc(-c2ccc(C3CNCCO3)nc2)cn1 (stereo not drawn) | -5.33%
Cc1ncsc1CN1C[C@H](C(=O)NCC2CC2)[C@@H]2CCO[C@@H]2C1 | -3.17%
CN1CCN([C@@H]2CCN(C3CCOC3)[C@H]2Cc2cnn(C)c2)CC1 (stereo partly drawn) | 6.28%
O=C(Nc1cnccn1)[C@@H]1COC[C@H]2CN(C3CCC3)C[C@H]21 | 14.7%
O=S(=O)(NC[C@]12COC[C@H]1CN(CCc1ccccc1)C2)C1CC1 | 12.7%
CO[C@H]1CCN(c2nnc(C)s2)C[C@@H]1Cc1cccc(C)c1 | 16.6%
O=C1COC2(CCN(Cc3ccsc3)CC2)CN1 | -3.46%
CN(C)C[C@H]1OC[C@@H]2CN(C(=O)NCc3cccc(F)c3)CC[C@@H]21 | -2.12%
c1ccc(OCc2noc3c2CN(c2ncccn2)CC3)nc1 | -3.25%
CN1CCN(c2ncnc3c2CCN(c2ncc(F)cn2)CC3)CC1 | 7.61%
O=C(NCCc1cccs1)[C@]12COC[C@H]1CN(Cc1ccccn1)C2 | -105%
Cc1ccc(C(=O)N2C[C@@H]3CC[C@H]2CN(S(=O)(=O)N(C)C)C3)c(O)c1 | 3.41%
